Screening data: PubChem, several laboratories
This is a sample that favours compounds with a hit; in the whole collection about 12% have one here.
CHOP inhibitor: inhibitors of CHOP promoter induction, primary screen, cell-based, unfolded protein response, luciferase reporter; AID 2732, 2010; inhibition, % at 10 µM; 3.8% of 220,000 active; CHO-K1 CHOP-promoter luciferase, tunicamycin-induced, 15-18 h;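 active = compounds that reduced the stress-induced luciferase reporter signal by more than about 70% of percent inhibition, limit read from the data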;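 also: 0% = tunicamycin plus vehicle and 100% = wells without tunicamycin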
MT stabilize HCS: microtubule stabilizers in HeLa cells, primary screen, imaging, high-content imaging; HeLa tubulin immunostaining HCS, 24 h; share of cells brighter than vehicle mean+2SD; % tubulin-high responders, % at 10 µM; 0.83% of 200,000 active;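 active = plate Z-score above 3 for both tubulin-high and condensed-nucleus cell shares, with cell loss under 80%, at 10 µM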;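 also: anti alpha tubulin signal scored within the nucleus-defined area of each cell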
Autophagy mod: autophagy modulators in MEF cells, primary screen, imaging, high-content, MEF GFP-LC3; MEF GFP-LC3 puncta imaging; test concentration mostly 10 µM; calls only at 10 µM (by protocol); 0.98% of 190,000 active;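 active = percentage of spot-positive cells more than 3 SD above its plate mean, without a fluorescence outlier flag or 80% toxicity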;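 also: spot-positive cell cutoff set from DMSO-treated cells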
L major viab: Leishmania major promastigote growth inhibition, primary screen | Leishmania major promastigotes, resazurin fluorescence viability | inhibition, % at 10 µM | 9% of 200,000 active; in the data active = inhibition above about 50%;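 also: promastigotes grown with compound for 44 hours at 28 °C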
b-catenin transl: modulators of beta-catenin nuclear translocation, primary screen, imaging, HeLa cells, immunofluorescence, high-content; nuclear translocation activity, % at 5 µM; 0.3% of 190,000 active; AID 1665, 2009;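 active = nuclear translocation activity above 50% at 5 µM, with a well cell count of 50 or more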;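 also: per-cell ratio of nuclear to cytoplasmic median beta-catenin stain intensity; plate controls were DMSO negative control for no effect and GSK-3 inhibitor IX positive control for full effect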
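Assay system: human HeLa cells, native beta-catenin; doses: 5 µM primary, 0.02–20 µM confirmation; incubation: compound treatment 24 h, 37°C, 5% CO2; technique: fluorescence imaging of beta-catenin antibody stain plus DAPI; measure: % activation, nuclear-to-cytoplasmic median beta-catenin signal ratio per cell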
Dynein transport: inhibitors of GR-EGFP nuclear translocation, primary screen, dynein cargo transport inhibitor project, imaging, high-content, 3617.4 mouse cells. z-score, hits read low. AID 1381, 2008. 0.47% of 220,000 active. test concentration mostly 20 µM; stimulated with dexamethasone, 1 µM; stronger effect = lower value;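 active = plate z-score of nuclear minus cytoplasmic receptor signal below a set negative limit, without overly bright fluorescence or cell loss, cut at about -3.5 in these data, passing the limit was not always enough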;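 also: z-score of nuclear minus cytoplasmic ring GR-EGFP intensity difference per well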
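medium = tetracycline-free induction medium containing charcoal-stripped FBS | probe or stimulus = dexamethasone, 1.0 µM final | timing = 48 h induction, then 1 h compound, then 30 min agonist, 37 °C | detection = automated 10x imaging of fixed Hoechst-stained cells | read-out basis = nuclear versus cytoplasmic GR-EGFP signal, averaged per well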
* = called active by the depositor; i = inactive; nt = not tested or not shown; + = active, no number.

SMILES	CHOP inhibitor	MT stabilize HCS	Autophagy mod	L major viab	b-catenin transl	Dynein transport
COCCN1Cc2cccc(C(=O)NC(C)CCc3ccco3)c2C1=O (stereo unspecified)	11.2	2.4	i	-5.0	-0.7	0.0219
CCOc1ccc(NC(=O)CC(c2ccccc2)c2ccc(F)cc2)cc1 (stereo unspecified)	22.5	3.5	i	1.5	-0.2	0.942
COc1cccc(-c2cc(=O)c3cc(NC(=O)c4ccc(N(C)C)cc4)ccc3[nH]2)c1	-86.6	4.3	i	-6.5	87.8*	0.235
O=C(CCC(=O)N(CC(=O)NC1CCCCC1)Cc1cccs1)Nc1ccccn1	4.1	3.1	i	0.9	nt	-0.287
CCOC(=O)c1nn(-c2cccc(Cl)c2)c2nc(Nc3ccccc3)cc(=O)n12	39.1	3.0	i	-6.4	nt	-0.229
O=C(c1ccc2[nH]c3c(c2c1)CCCC3)N1CCN(c2ccc(F)cc2)CC1	16.4	2.0	i	60.1*	0.4	-0.741
CCC(=O)OCn1nnc2ccccc2c1=O	32.1	1.3	i	0.2	-2.8	0.801
O=C(CSc1ncccn1)NCc1cccc(Cl)c1	-48.7	3.3	i	-6.8	2.7	-0.882
Cc1cccc(-n2c(CCCN3C(=O)c4ccccc4C3=O)nc3ccccc3c2=O)n1	13.8	2.7	i	1.4	-1.3	-0.218
O=C(CCC(=O)c1cccs1)NCC(=O)Nc1ccc(F)c(F)c1F	21.5	3.9	i	-2.0	-0.1	0.0588
Cc1nnc2ccc(N3CCOCC3)nn12	17.1	1.4	i	-4.0	0.0	-0.193
CCOc1ccc(N2CC(C(=O)Nc3cccc(S(=O)(=O)NC4=NCCC4)c3)CC2=O)cc1 (stereo unspecified)	12.0	nt	nt	nt	0.7	-0.137
CCCc1nc(NCc2ccncc2)c2nnn(Cc3ccccc3F)c2n1	50.4	3.0	i	57.4*	nt	1.73
O=C(c1ccc(Cn2c(=S)[nH]c3ccc(N4CCOCC4)cc3c2=O)cc1)N1CCN(c2ccc(F)cc2)CC1	54.8	3.1	i	96.3*	-1.6	-0.203
N#Cc1ccccc1Oc1ccccc1C=O	-2.1	3.1	i	57.0*	-5.2	1.04
COc1cc(NC(=O)COc2ccc(Cl)cc2)ccc1NC(=O)C(C)C	6.8	nt	nt	nt	0.8	-0.508
Fc1cccc(C2NN=C(c3ccccc3)S2)c1 (stereo unspecified)	-29.0	3.7	i	-5.0	-1.7	-0.365
Cc1cc(OC(F)F)ccc1NC(=O)Nc1ccc([N+](=O)[O-])cc1	22.2	4.9	i	20.5	6.3	0.152
C=CCn1c(SCc2nc3ccccc3c(=O)[nH]2)nnc1-c1cc2cc(Cl)ccc2o1	82.5*	3.7	i	-2.7	-3.2	-0.139
COc1ccc(-c2csc3ncn(-c4ccc(C)cc4)c(=O)c23)cc1OC	58.3	3.6	i	5.0	-0.6	0.714
COc1ccccc1N(C)S(=O)(=O)c1ccc(Cl)c(C(=O)NC2=NCCS2)c1	-21.7	3.1	i	57.0*	-2.6	1.22
CCc1nnc(NC(=O)c2cc(S(=O)(=O)N3CCOCC3)ccc2N2CCCCC2)s1	71.5*	1.5	i	10.0	-1.1	0.456
Cc1ccc(NC(=S)NCc2ccccc2)cc1S(=O)(=O)N1CCCCC1	46.0	1.4	i	23.5	-3.7	0.00297
CC(=O)OC1CSc2nc3ccccc3n2C1 (stereo unspecified)	4.8	3.6	i	1.9	3.9	-0.389
Cc1nn(-c2ccccc2)c(Cl)c1C(=O)N(C)c1nc(-c2ccc(F)cc2)cs1	47.6	2.3	i	15.7	-1.9	0.134
COc1cccc(C(=O)N/N=C(/c2ccccc2)c2ccccn2)c1	64.9	2.1	+	99.9*	-0.7	1.05
CCOC(=O)c1ccc(NC(=S)N(CCN2CCCCCC2)Cc2cccs2)cc1	24.0	3.5	i	96.5*	-1.1	-0.0805
c1ccc(SCCCCNC2CCCC2)cc1	8.6	3.1	i	86.5*	2.6	0.621
Clc1cccc(CN2CCN(Cc3nc(CCc4ccccc4)no3)CC2)c1	13.5	5.2	i	63.9*	-1.5	-0.195
